The values that follow come from ChEMBL document CHEMBL2157868, “Design, synthesis, and preliminary biological evaluation of 6-O-glucose-azomycin adducts for diagnosis and therapy of hypoxic tumors” (J Med Chem, 2012).

Test [1] is described as follows: Cytotoxicity against mouse KBALB-STK cells after 3 days by MTT assay. Particulars: 72 h. In kind it is functional, cell-based. The essentials: (§1)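 MTT assay. Exponentially growing cells were seeded at 8 × 10² cells/well and held 24 h at 37 °C in 5% CO₂. Compound from a 2 mM stock in 95% ethanol was added, with a maximum final concentration of 1 mM. Exposure lasted 3 days at 37 °C. MTT was added for 4 h, formazan dissolved in DMSO, and absorbance read at 540 nm. IC50s were estimated from survival plots.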
(Tetrazolium dyes change colour on reduction, which living cells bring about.)

Test [2] relates to HeLa. Description: Cytotoxicity against human HeLa cells after 3 days by MTT assay. The note with it: 72 h. Format: functional, cell-based. The essentials:
as §1

The subject of test [3] is HeLa. Description: Cytotoxicity against human HeLa cells assessed as survival fraction under hypoxic condition to hypoxic condition plus sensitizer at 0.5 mM after 30 mins by clonogenic assay relative to control.
Test [4] in a line: Cytotoxicity against human MOO6X cells assessed as survival fraction ratio under hypoxic condition at 0.5 mM incubated for 30 mins followed by compound wash out measured after 10 to 14 days by clonogenic assay relative to control. In kind it is functional. The essentials:
(§2)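 Clonogenic radiosensitization. Cells (300000 per dish, DMEM/F12) were grown 24 h at 37 °C, 5% CO₂, then exposed to compound for 30 min. Hypoxic dishes were degassed by six vacuum/N₂ cycles, and all dishes were shaken 30 min at room temperature. Dishes were ⁶⁰Co γ-irradiated (0–20 Gy) under N₂ or air, then trypsinized and replated. Colonies were grown 10−14 days, stained, and counted, in triplicate. Surviving fractions at 18 Gy were taken from survival plots.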

Test [5] has as its system EMT6. Description: Cytotoxicity against mouse EMT6 cells assessed as survival fraction ratio under hypoxic condition at 0.5 mM incubated for 30 mins followed by compound wash out measured after 10 to 14 days by clonogenic assay relative to control. Format: functional. The essentials: as §2
The nature of test [6]: Cytotoxicity against mouse KBALB cells after 3 days by MTT assay. Format: functional, cell-based. The note with it: 72 h. The essentials: as §1
Test [7] relates to EMT6. Description: Cytotoxicity against mouse EMT6 cells after 3 days by MTT assay. The note with it: EMT6, 72 h. In kind it is functional, cell-based. The essentials: as §1
Test [8] is described as follows: Cytotoxicity against human MOO6X cells after 3 days by MTT assay. The note with it: 72 h. Format: functional, cell-based. The essentials: as §1
A short description of test [9]: Ratio of IAZA IC50 to compound IC50 for human MOO6X cells. Format: functional.
Test [10] concerns the target T1, Solute carrier family 2, facilitated glucose transporter member 1 (Homo sapiens) (UniProt P11166).
T1 sequence (whole entry): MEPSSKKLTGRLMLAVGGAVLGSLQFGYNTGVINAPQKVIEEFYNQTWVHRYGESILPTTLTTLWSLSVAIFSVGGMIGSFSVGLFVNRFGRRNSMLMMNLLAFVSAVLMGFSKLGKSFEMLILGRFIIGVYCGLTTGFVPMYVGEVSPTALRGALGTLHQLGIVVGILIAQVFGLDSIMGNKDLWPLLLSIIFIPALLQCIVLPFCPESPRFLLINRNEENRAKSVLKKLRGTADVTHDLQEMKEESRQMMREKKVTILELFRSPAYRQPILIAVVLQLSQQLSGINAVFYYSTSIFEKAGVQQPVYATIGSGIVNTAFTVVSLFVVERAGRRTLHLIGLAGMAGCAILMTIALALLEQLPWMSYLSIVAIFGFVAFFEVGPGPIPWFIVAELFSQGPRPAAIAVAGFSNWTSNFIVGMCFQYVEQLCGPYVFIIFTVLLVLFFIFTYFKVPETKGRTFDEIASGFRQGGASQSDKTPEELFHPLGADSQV
Description: Binding affinity to recombinant GLUT1 expressed in Xenopus oocytes assessed as inhibition of [14C]glucose uptake after 20 mins by liquid scintillation counting. Format: cell-based. The note with it: Oocyte. The essentials: (§3)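 Xenopus oocytes expressing the GLUT were incubated in groups of 10−12 in Na⁺ transport medium (Hepes, pH 7.5) with [¹⁴C]glucose (1 μCi/mL) and inhibitor for 20 min at 20 °C. Oocytes were washed six times in ice-cold medium, dissolved in 1% SDS, and counted by liquid scintillation. Uptake inhibition was plotted against inhibitor concentration; for GLUT-2, EC50 came from four-parameter logistic fitting.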

Test [11] concerns the target T2, Solute carrier family 2, facilitated glucose transporter member 2 (Homo sapiens) (UniProt P11168).
T2 sequence (whole entry): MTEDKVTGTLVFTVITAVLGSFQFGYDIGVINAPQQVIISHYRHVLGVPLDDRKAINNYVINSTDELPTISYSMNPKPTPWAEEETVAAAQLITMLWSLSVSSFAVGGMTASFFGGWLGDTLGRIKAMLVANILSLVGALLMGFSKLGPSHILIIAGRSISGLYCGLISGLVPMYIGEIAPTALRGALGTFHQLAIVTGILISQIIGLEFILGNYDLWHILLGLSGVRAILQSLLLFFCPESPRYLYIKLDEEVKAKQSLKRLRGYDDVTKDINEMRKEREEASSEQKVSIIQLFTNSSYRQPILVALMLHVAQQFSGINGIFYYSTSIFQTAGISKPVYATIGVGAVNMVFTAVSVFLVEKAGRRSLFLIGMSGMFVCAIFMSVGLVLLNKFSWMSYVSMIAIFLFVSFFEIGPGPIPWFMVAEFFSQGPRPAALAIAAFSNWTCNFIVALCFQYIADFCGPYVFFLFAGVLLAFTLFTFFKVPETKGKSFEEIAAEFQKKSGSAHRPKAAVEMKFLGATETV
Description: Binding affinity to recombinant GLUT2 expressed in Xenopus oocytes assessed as inhibition of [14C]glucose uptake after 20 mins by liquid scintillation counting. In kind it is cell-based. The note with it: Oocyte. The essentials:
as §3

For test [12], the system named is EMT6. Description: Cytotoxicity against mouse EMT6 cells assessed as survival fraction ratio under hypoxic condition at 0.1 to 1 mM after 6 hrs relative to control. In kind it is functional.

The IC50 is the midpoint of a concentration-inhibition curve. Lower therefore signals inhibition by little substance.

SMILES strings stand for the structures. Active and inactive are the calls of the source. No cut-off for these calls is given here. A value given as a limit tells only on which side of the number the result lay.

Consider `O=[N+]([O-])c1nccn1CC(O)COC[C@H]1OC(O)[C@H](O)[C@@H](O)[C@@H]1O` (mixture of isomers), for which the IC50 was determined as 500 µM in test [1]; 500 µM with HeLa [2]; 500 µM in test [6]; 600 µM with EMT6 [7]; 50 µM in test [8]. Also, the Ratio in the test with HeLa [3] amounted to 1.2; in test [4] it was 1; with EMT6 [5], 1. In addition, the “Ratio IC50” value in [9] worked out at 10.

Take `O=[N+]([O-])c1nccn1CC([18F])COC[C@H]1OC(O)[C@H](O)[C@@H](O)[C@@H]1O` (mixture of isomers): the half-inhibitory concentration (IC50) (in [1]; with HeLa [2]; in test [6]; in the test with EMT6 [7]; in test [8]) was greater than 1000 µM in each case. In addition, the Ratio in the test on HeLa [3] stood at 1.3; in [4], 1.3; in the test on EMT6 [5], 1.2.

With `O=[N+]([O-])c1nccn1/C=C/COC[C@H]1OC(O)[C@H](O)[C@@H](O)[C@@H]1O` (mixture of isomers), the inhibition entry in [10] was “Active”. For the same molecule, the Ratio in the test with HeLa [3] came to 1.7; in test [4], 1.3; in the test with EMT6 [5] it was 1.4. Moreover, the half-maximal inhibitory concentration (IC50) in the test with EMT6 [7] was greater than 1000 µM. Besides, in [11], the ED50 was 500 µM.

On to `O=[N+]([O-])c1nccn1[C@H]1O[C@H](C[123I])[C@@H](O)[C@@H]1O` [IODOAZOMYCIN ARABINOSIDE], for which the concentration for half-maximal inhibition (IC50) in [1] is 500 µM; in the test with HeLa [2], greater than 1000 µM; in test [6], 500 µM; in the test on EMT6 [7] it was greater than 1000 µM; in test [8] it was greater than 1000 µM. In the test with EMT6 [12], the Ratio turned out to be 1.5.
